Source: ChEMBL document CHEMBL4270541, “Synthesis and antimicrobial evaluation of amino sugar-based naphthoquinones and isoquinoline-5,8-diones and their halogenated compounds” (Eur J Med Chem, 2018)
≈ marks a conversion by molar mass, not a printed value. Calls of active or inactive are those of the source. The rule behind the calls is not given here.

Assays:
[1] = system: Enterococcus faecalis; assay: Antimicrobial activity against Enterococcus faecalis INCQS 00234 ATCC 29212 assessed as zone of inhibition at 5 mg/ml after 18 to 24 hrs by disc diffusion method; type: functional; conditions: ATCC 29212 INCQS 00234, read-out: IZ
[2] = system: Staphylococcus aureus; assay: Antimicrobial activity against Staphylococcus aureus INCQS 00015 ATCC 25923 assessed as zone of inhibition at 5 mg/ml after 18 to 24 hrs by disc diffusion method; type: functional; conditions: read-out: IZ
[3] = system: Staphylococcus epidermidis; assay: Antimicrobial activity against Staphylococcus epidermidis INCQS 00016 ATCC 12228 assessed as zone of inhibition at 5 mg/ml after 18 to 24 hrs by disc diffusion method; type: functional; conditions: ATCC 12228 INCQS 00016, read-out: IZ
[4] = system: Staphylococcus simulans; assay: Antimicrobial activity against Staphylococcus simulans INCQS 00254 ATCC 27851 assessed as zone of inhibition at 5 mg/ml after 18 to 24 hrs by disc diffusion method; type: functional; conditions: read-out: IZ
[5] = system: Staphylococcus aureus; assay: Antimicrobial activity against methicillin-resistant Staphylococcus aureus BMB9393 assessed as zone of inhibition at 5 mg/ml after 18 to 24 hrs by disc diffusion method; type: functional; conditions: read-out: IZ
[6] = system: Escherichia coli; assay: Antimicrobial activity against Escherichia coli INCQS 00033 ATCC 25922 assessed as zone of inhibition at 5 mg/ml after 18 to 24 hrs by disc diffusion method; type: functional; conditions: ATCC 25922 INCQS 00033, read-out: IZ
[7] = system: Proteus mirabilis; assay: Antimicrobial activity against Proteus mirabilis INCQS 00095 ATCC 15290 assessed as zone of inhibition at 5 mg/ml after 18 to 24 hrs by disc diffusion method; type: functional; conditions: read-out: IZ
[8] = system: Klebsiella pneumoniae; assay: Antimicrobial activity against Klebsiella pneumoniae INCQS 00083 ATCC 4352 assessed as zone of inhibition at 5 mg/ml after 18 to 24 hrs by disc diffusion method; type: functional; conditions: read-out: IZ
[9] = system: Pseudomonas aeruginosa; assay: Antimicrobial activity against Pseudomonas aeruginosa INCQS 00099 ATCC 27853 assessed as zone of inhibition at 5 mg/ml after 18 to 24 hrs by disc diffusion method; type: functional; conditions: read-out: IZ
[10] = system: Escherichia coli; assay: Antimicrobial activity against Escherichia coli INCQS 00033 ATCC 25922 after 24 hrs by microdilution assay; type: functional; conditions: ATCC 25922 INCQS 00033, 24 h
[11] = system: Pseudomonas aeruginosa; assay: Antimicrobial activity against Pseudomonas aeruginosa INCQS 00099 ATCC 27853 after 24 hrs by microdilution assay; type: functional; conditions: INCQS 00099 ATCC 27853, 24 h
[12] = system: Escherichia coli; assay: Bactericidal activity against Escherichia coli INCQS 00033 ATCC 25922 incubated for 24 hrs followed by transfer of microbial suspension to agar plates and measured after 24 hrs post transfer by resazurin dye-based colorimetric analysis; type: functional; conditions: ATCC 25922 INCQS 00033, 24 h, read-out: MBC99.9
Method in brief: (§1)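 For MBC, 10 µL from each clear MIC well was plated on agar and incubated 24 h at 37°C. MBC is the minimum concentration inhibiting 99.9% of growth. […] Triplicate.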

[13] = system: Pseudomonas aeruginosa; assay: Bactericidal activity against Pseudomonas aeruginosa INCQS 00099 ATCC 27853 incubated for 24 hrs followed by transfer of microbial suspension to agar plates and measured after 24 hrs post transfer by resazurin dye-based colorimetric analysis; type: functional; conditions: INCQS 00099 ATCC 27853, 24 h, read-out: MBC99.9; method in brief: as §1
[14] = system: Escherichia coli; assay: Ratio of MBC99.9 to MIC for Escherichia coli INCQS 00033 ATCC 25922; type: functional, ATCC 25922 INCQS 00033
Method in brief: (§2)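 MBC/MIC ratio from the 24 h, 37°C microdilution MIC and the agar-plating MBC (99.9% growth inhibition). A ratio ≤2 was classed as bactericidal and ≥4 as bacteriostatic.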

[15] = system: Pseudomonas aeruginosa; assay: Ratio of MBC99.9 to MIC for Pseudomonas aeruginosa INCQS 00099 ATCC 27853; type: functional; method in brief: as §2
[16] = Hemolytic activity against human erythrocytes assessed as hemolysis at 200 ug/ml after 3 hrs by spectrophotometric analysis relative to control; type: ADME, cell-based, Erythrocyte; conditions: read-out: Activity
Method in brief: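 Erythrocytes collected in citrate tubes, washed three times with PBS pH 7.4 by centrifugation and resuspended in PBS. Incubated with compounds at 200 µg/mL for 3 h at 37°C. Released hemoglobin was read in the supernatant at 545 nm against 1% Triton X-100 (complete lysis) and 1% DMSO (negative control). Below 10% hemolysis was taken as hemocompatible. Three independent experiments.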

[17] = system: Staphylococcus aureus; assay: Antimicrobial activity against Staphylococcus aureus INCQS 00015 ATCC 25923 at 256 ug/ml after 24 hrs by microdilution assay; type: functional, organism-based
[18] = system: Staphylococcus epidermidis; assay: Antimicrobial activity against Staphylococcus epidermidis INCQS 00016 ATCC 12228 at 256 ug/ml after 24 hrs by microdilution assay; type: functional, organism-based; conditions: ATCC 12228 INCQS 00016
[19] = system: Staphylococcus simulans; assay: Antimicrobial activity against Staphylococcus simulans INCQS 00254 ATCC 27851 at 256 ug/ml after 24 hrs by microdilution assay; type: functional, organism-based
[20] = system: Staphylococcus aureus; assay: Antimicrobial activity against methicillin-resistant Staphylococcus aureus BMB9393 at 256 ug/ml after 24 hrs by microdilution assay; type: functional, organism-based
[21] = system: Staphylococcus aureus; assay: Bactericidal activity against Staphylococcus aureus INCQS 00015 ATCC 25923 at 256 ug/ml incubated for 24 hrs followed by transfer of microbial suspension to agar plates and measured after 24 hrs post transfer by resazurin dye-based colorimetric analysis; type: functional, organism-based; method in brief: as §1
[22] = system: Staphylococcus epidermidis; assay: Bactericidal activity against Staphylococcus epidermidis INCQS 00016 ATCC 12228 at 256 ug/ml incubated for 24 hrs followed by transfer of microbial suspension to agar plates and measured after 24 hrs post transfer by resazurin dye-based colorimetric analysis; type: functional, organism-based; conditions: ATCC 12228 INCQS 00016; method in brief: as §1
[23] = system: Staphylococcus simulans; assay: Bactericidal activity against Staphylococcus simulans INCQS 00254 ATCC 27851 at 256 ug/ml incubated for 24 hrs followed by transfer of microbial suspension to agar plates and measured after 24 hrs post transfer by resazurin dye-based colorimetric analysis; type: functional, organism-based; method in brief: as §1
[24] = system: Staphylococcus aureus; assay: Bactericidal activity against methicillin-resistant Staphylococcus aureus BMB9393 at 256 ug/ml incubated for 24 hrs followed by transfer of microbial suspension to agar plates and measured after 24 hrs post transfer by resazurin dye-based colorimetric analysis; type: functional, organism-based
Method in brief: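 From MIC wells with no visible growth, 10 µL is transferred to agar plates and incubated 24 h at 37°C. MBC is the minimum concentration inhibiting 99.9% of growth. […] Triplicate.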

| Structure (SMILES) | zone of inhibition at 5000 µg/mL [1] [mm] | zone of inhibition at 5000 µg/mL [2] [mm] | zone of inhibition at 5000 µg/mL [3] [mm] | zone of inhibition at 5000 µg/mL [4] [mm] | zone of inhibition at 5000 µg/mL [5] [mm] | zone of inhibition at 5000 µg/mL [6] [mm] | zone of inhibition at 5000 µg/mL [7] [mm] | zone of inhibition at 5000 µg/mL [8] [mm] | zone of inhibition at 5000 µg/mL [9] [mm] | MIC [10] [µg/mL] | MIC [11] [µg/mL] | MBC [12] [µg/mL] | MBC [13] [µg/mL] | Ratio [14] | Ratio [15] | hemolysis at 3 h, 200 ug/ml [16] [%] | Activity [17] | Activity [18] | Activity [19] | Activity [20] | further results |
| --- | --- | --- | --- | --- | --- | --- | --- | --- | --- | --- | --- | --- | --- | --- | --- | --- | --- | --- | --- | --- | --- |
| COC(=O)c1c(C)nc(C)c2c1C(=O)C(Br)=C(NC[C@H]1O[C@@H](OC)[C@@H]3OC(C)(C)O[C@@H]31)C2=O | 0 | 13 | 11 | 0 | 12 | 17 | 0 | 0 | 17 | 8 (≈ 15.2 µM) | 8 (≈ 15.2 µM) | 8 (≈ 15.2 µM) | 8 (≈ 15.2 µM) | 1 | 1 | < 10 | inactive | inactive | inactive | inactive | Activity [21]: inactive; Activity [22]: inactive; Activity [23]: inactive; Activity [24]: inactive |
| CO[C@@H]1O[C@H](CNC2=C(Br)C(=O)c3ccccc3C2=O)[C@H]2OC(C)(C)O[C@@H]12 | 0 | 8 | 10 | 8 | 0 | 16 | 0 | 0 | 13 | 32 (≈ 73 µM) | 64 (≈ 146 µM) | 32 (≈ 73 µM) | 34 (≈ 77.6 µM) | 1 | 1 | < 10 | inactive | inactive | inactive | inactive | Activity [21]: inactive; Activity [22]: inactive; Activity [23]: inactive; Activity [24]: inactive |
| CC1(C)O[C@H]2O[C@H](CNC3=C(Br)C(=O)c4ccccc4C3=O)[C@H](O)[C@H]2O1 | 0 | 8 | 10 | 9 | 0 | 12 | 0 | 0 | 16 | 16 (≈ 37.7 µM) | 16 (≈ 37.7 µM) | 16 (≈ 37.7 µM) | 16 (≈ 37.7 µM) | 1 | 1 | < 10 | inactive | inactive | inactive | inactive | Activity [21]: inactive; Activity [22]: inactive; Activity [23]: inactive; Activity [24]: inactive |
